These results are taken from ChEMBL document CHEMBL4627381, “Licochalcone A Selectively Resensitizes ABCG2-Overexpressing Multidrug-Resistant Cancer Cells to Chemotherapeutic Drugs” (J Nat Prod, 2020).

One data set addresses T1, ABCG2 (Homo sapiens, UniProt Q9UNQ0).
T1 sequence (Q9UNQ0 whole entry): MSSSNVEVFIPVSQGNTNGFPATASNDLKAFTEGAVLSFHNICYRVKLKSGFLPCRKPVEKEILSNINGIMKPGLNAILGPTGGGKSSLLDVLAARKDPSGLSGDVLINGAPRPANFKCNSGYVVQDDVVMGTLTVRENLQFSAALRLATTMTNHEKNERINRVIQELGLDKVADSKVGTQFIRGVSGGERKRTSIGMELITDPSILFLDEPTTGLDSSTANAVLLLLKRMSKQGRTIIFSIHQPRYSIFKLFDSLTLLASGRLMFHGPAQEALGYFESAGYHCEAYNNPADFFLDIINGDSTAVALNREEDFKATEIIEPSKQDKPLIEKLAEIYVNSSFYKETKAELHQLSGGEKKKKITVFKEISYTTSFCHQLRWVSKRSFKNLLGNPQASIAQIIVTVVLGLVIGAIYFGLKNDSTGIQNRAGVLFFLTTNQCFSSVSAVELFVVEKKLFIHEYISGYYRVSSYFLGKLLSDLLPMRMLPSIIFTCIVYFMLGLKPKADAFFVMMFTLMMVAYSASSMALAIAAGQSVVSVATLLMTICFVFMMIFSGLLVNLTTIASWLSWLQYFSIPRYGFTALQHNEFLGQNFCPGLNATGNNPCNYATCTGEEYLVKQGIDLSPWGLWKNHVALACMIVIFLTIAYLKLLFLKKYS
Kind of data set: Modulation of ABCG2 (unknown origin) expressed in High Five insect cell vesicle membrane assessed as maximal stimulation of ATPase activity after 20 mins by colorimetric assay relative to baseline. As to conditions: membrane vesicles of High Five insect cells expressing ABCG2, read-out: Activity; call rule not given here. In a few lines:
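Membrane vesicles from ABCG2-expressing High Five cells were incubated with LCA (0–390 μM) at 37 °C for 20 min in 50 mM MES-Tris pH 6.8 with ouabain, DTT, NaN3, EGTA and KCl, ±0.3 mM vanadate. Liberated Pi was read by molybdate/ascorbate colorimetry at 880 nm. Vi-sensitive activity = activity minus activity with vanadate; mean ± SD of three experiments.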

Data set [1] addresses T2, Broad substrate specificity ATP-binding cassette transporter ABCG2 (Homo sapiens, UniProt Q9UNQ0).
T2 sequence (Q9UNQ0 whole entry): T1 sequence (Q9UNQ0 whole entry)
The data set can be described thus: Reversal of human ABCG2-mediated multidrug resistance in HEK293/R482 cells assessed as fold change in mitoxantrone IC50 at 3 uM after 72 hrs by CCK8 assay relative to mitoxantrone IC50. Type of data set: cell-based. In a few lines: (§1)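 Cells were seeded at 5000/well for 24 h, then given colchicine, etoposide, mitoxantrone or topotecan ± non-toxic modulator (0.5–3.0 μM) for 72 h, with DMSO up to 0.5%. IC50 came from fitted curves (mean ± SD, three experiments). Fold-reversal = IC50 without modulator ÷ IC50 with modulator.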

Data set [2] addresses T2, Broad substrate specificity ATP-binding cassette transporter ABCG2. Kind of data set: Modulation of ABCG2 (unknown origin) expressed in H460-MX20 cells assessed as increase in intracellular pheophorbide A accumulation at 20 uM incubated for 1 hr by FACScan flow cytometry. It counts as cell-based. In a few lines:
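Cells held drug-free 7 days. 3 × 10^5 cells were suspended in IMDM with 5% FCS and loaded with pheophorbide A (ex 395/em 670 nm) for 1 h, with or without LCA (20 μM for single-concentration accumulation) or Ko143 3 μM as reference. Read immediately by flow cytometry. Efflux inhibition was run over a concentration range; mean ± SD of three experiments.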

The subject of the next data set is HEK293. Kind of data set: Effect on Colchicine-induced cytotoxicity against HEK293 cells assessed as fold change in colchicine IC50 at 2 uM after 72 hrs by CCK8 assay relative to colchicine IC50. Type of data set: cell-based. As to conditions: human, hek293, 72 h. In a few lines:
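Reversal assay in parental pcDNA-HEK293 and transfected HEK293 lines (ABCB1 for colchicine, ABCC1 for etoposide, ABCG2 for mitoxantrone/topotecan). Substrate drug series was given with or without nontoxic modulator (0.5, 1.0, 2.0 or 3.0 μM) for 72 h, with a CCK-8 read-out. Fold-reversal is substrate IC50 without modulator divided by IC50 with modulator. Three independent experiments.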
On the technique in general: Formazan colour is commonly taken as a measure of viable cells.

Data set [3] concerns the target T2, Broad substrate specificity ATP-binding cassette transporter ABCG2. Kind of data set: Reversal of ABCG2 (unknown origin)-mediated multidrug resistance in human S1-M1-80 cells assessed as fold-change in mitoxantrone IC50 at 2 uM after 72 hrs by MTT assay relative to mitoxantrone IC50. Type of data set: cell-based. Conditions: s1-m1-80, 72 h. In a few lines:
(§2)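 MTT readout in S1-M1-80 colon cancer cells (mitoxantrone-selected, held in 80 μM mitoxantrone, then drug-free 7 days before assay). Cells were seeded at 5000/well for 24 h, then given increasing mitoxantrone or topotecan with DMSO or non-toxic modulator for 72 h at 37 °C. IC50 came from fitted dose-response curves (at least three independent experiments). Fold-reversal = IC50 without modulator ÷ IC50 with modulator.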

Data set [4] deals with S1. The data set can be described thus: Induction of apoptosis in human S1 cells assessed as necrotic cells at 10 uM incubated for 48 hrs in presence of topotecan by annexin V/propidium iodide staining based flow cytometry (reference value: 0.2%). It counts as functional. In a few lines:
(§3)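 S1 cells were exposed for 48 h to DMSO, 10 μM compound, 5 μM topotecan, or 5 μM topotecan plus 10 μM compound. They were then stained with 1.25 μg/mL annexin V–FITC and 0.1 mg/mL PI for 15 min at room temperature. 10000 cells per sample were analysed by flow cytometry; three independent experiments.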
For orientation: A flow cytometer gives signals particle by particle.

Data set [5] concerns the target T2, Broad substrate specificity ATP-binding cassette transporter ABCG2. The data set can be described thus: Reversal of human ABCG2-mediated multidrug resistance in HEK293/R482 cells assessed as fold change in mitoxantrone IC50 at 2 uM after 72 hrs by CCK8 assay relative to mitoxantrone IC50. It counts as cell-based. In a few lines: as §1
The target is the same in data set [6]. Kind of data set: Reversal of human ABCG2-mediated multidrug resistance in HEK293/R482 cells assessed as potentiation of topotecan-induced cytotoxicity after 72 hrs by CCK8 assay. Type of data set: cell-based. In a few lines:
as §1

The target is the same in data set [7]. Kind of data set: Reversal of ABCG2 (unknown origin)-mediated multidrug resistance in human S1-M1-80 cells assessed as fold-change in topotecan IC50 at 2 uM after 72 hrs by MTT assay relative to topotecan IC50. Type of data set: cell-based. Conditions: s1-m1-80, 72 h. In a few lines:
as §2

For data set [8], the system named is S1. Kind of data set: Induction of apoptosis in human S1 cells assessed as early apoptotic cells at 10 uM incubated for 48 hrs in presence of topotecan by annexin V/propidium iodide staining based flow cytometry (reference value: 2%). Type of data set: functional. In a few lines: as §3
Data set [9] deals with ATP-dependent translocase ABCB1 (Homo sapiens, UniProt P08183). The data set can be described thus: Modulation of human ABCB1 expressed in HEK293/MDR19 cells assessed as increase in intracellular calcein-AM accumulation at 20 uM incubated for 10 mins by FACScan flow cytometry. Type of data set: cell-based. In a few lines: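 Cells held drug-free 7 days. 3 × 10^5 cells in IMDM with 5% FCS were loaded with calcein-AM for 10 min, with or without 20 μM LCA. Reference inhibitors were tariquidar 3 μM (ABCB1) and MK-571 25 μM (ABCC1). Calcein fluorescence (ex 485/em 535 nm) was read by flow cytometry; at least three independent experiments.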

In data set [10] the test system is S1. Kind of data set: Cytotoxicity against human S1 cells after 72 hrs by MTT assay. Type of data set: functional, cell-based. As to conditions: S1, 72 h. In a few lines:
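Cells seeded at 5000/well, allowed 24 h, then exposed to a concentration series for 72 h at 37 °C in DMSO vehicle (up to 0.5% v/v). HEK293 lines were read with CCK-8 and cancer lines with MTT. IC50 was taken from fitted dose-response curves over at least three independent experiments. Lines were kept drug-free for 7 days before assay.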

Sequence of ATP-dependent translocase ABCB1 (P08183 whole entry): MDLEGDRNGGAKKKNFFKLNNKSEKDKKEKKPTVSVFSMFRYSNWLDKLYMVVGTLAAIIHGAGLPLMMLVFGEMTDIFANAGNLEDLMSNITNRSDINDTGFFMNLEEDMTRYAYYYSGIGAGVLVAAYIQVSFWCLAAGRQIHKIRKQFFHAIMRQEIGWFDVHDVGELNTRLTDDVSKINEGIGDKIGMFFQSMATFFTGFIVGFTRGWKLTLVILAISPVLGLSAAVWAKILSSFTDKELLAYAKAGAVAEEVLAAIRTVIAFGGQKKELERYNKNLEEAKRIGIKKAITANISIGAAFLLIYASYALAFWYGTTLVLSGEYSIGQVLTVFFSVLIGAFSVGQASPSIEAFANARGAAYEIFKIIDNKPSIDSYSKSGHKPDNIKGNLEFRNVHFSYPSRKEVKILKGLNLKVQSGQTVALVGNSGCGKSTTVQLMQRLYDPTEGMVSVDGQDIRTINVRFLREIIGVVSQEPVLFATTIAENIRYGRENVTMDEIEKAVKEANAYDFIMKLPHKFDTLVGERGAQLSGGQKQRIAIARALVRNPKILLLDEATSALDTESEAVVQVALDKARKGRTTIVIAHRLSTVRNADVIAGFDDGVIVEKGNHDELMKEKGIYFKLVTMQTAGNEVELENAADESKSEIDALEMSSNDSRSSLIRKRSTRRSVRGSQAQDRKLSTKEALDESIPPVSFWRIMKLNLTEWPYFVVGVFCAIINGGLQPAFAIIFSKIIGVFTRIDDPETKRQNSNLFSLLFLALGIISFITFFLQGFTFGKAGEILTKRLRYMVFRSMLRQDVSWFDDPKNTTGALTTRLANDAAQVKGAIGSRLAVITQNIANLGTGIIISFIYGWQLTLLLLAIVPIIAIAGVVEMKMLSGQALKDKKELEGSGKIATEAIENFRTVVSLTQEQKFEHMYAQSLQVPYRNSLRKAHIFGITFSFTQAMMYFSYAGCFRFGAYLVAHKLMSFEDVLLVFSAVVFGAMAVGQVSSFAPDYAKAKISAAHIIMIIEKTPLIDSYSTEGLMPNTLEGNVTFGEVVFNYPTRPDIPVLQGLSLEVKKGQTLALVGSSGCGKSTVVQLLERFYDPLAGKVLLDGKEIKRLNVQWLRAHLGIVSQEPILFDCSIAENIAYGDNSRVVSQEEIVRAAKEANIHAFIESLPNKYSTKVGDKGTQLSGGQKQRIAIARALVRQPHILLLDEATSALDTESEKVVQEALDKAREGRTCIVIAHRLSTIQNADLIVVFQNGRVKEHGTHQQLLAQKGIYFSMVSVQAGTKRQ

Regarding `C=CC(C)(C)c1cc(/C=C/C(=O)c2ccc(O)cc2)c(OC)cc1O` [LICOAGROCHACONE A], the Emax at 20 min at ABCG2 turned out to be 150%. For the same compound, the “fold change (FC)” value in data set [1] worked out at 8.1; with HEK293 it was 0.9; in data set [3], 28; in data set [5] it was 6.5; in [7], 24.7. Also, the Activity result was “Active” in data set [2]; 3% in the data set on S1 [4]; “Dose-dependent effect” in data set [6]; 30.3% in the data set on S1 [8]; “Not Active” in data set [9]. Further, in the data set on S1 [10], the half-maximal inhibitory concentration (IC50) (commonly the concentration that gives 50% inhibition) is 10 to 50 µM.
